Bioassay records: PubChem, Broad Institute
ERAP1 inh – human ERAP1 aminopeptidase inhibitors, primary screen, biochemical, single point, plate reader | recombinant ERAP1, Leu-AMC fluorescence, 60 min | inhibition, % at 10.7 µM | actives 0.15% (n = 340,000);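 active means mean replicate inhibition of at least 30%, or all replicates individually reaching that 30% level; inactive means mean below 30% and not every replicate reaching it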;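 further: 0% = neutral control wells and 100% = L-leucinethiol positive control wells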
S100A4 inh HTS – inhibitors of S100A4-myosin IIA peptide binding, primary screen, biochemical, fluorescence polarization, TAMRA-MyoIIA peptide | Protein S100-A4 (Homo sapiens), P26447 | inhibition, % at 10.7 µM | actives 0.14% (n = 360,000);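 active means mean inhibition of at least 70% across replicates, with every replicate also reaching that level; inconclusive means mean inhibition reaches 70% but some replicates fall short; inactive means mean inhibition below 70%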
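Assay system: human S100A4 monomer with TAMRA-labelled myosin IIA peptide / Buffer or medium: Calcium-containing HEPES buffer, pH 7.2 / Reagent: TAMRA-labelled myosin IIA heavy-chain peptide probe, 5 nM / Compound: one dose per compound / Timing: polarization read 5 min after assay mix addition, stable 5–60 min / Benchmarks: neutral control DMSO, positive control TFP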
CAL PDZ FP-1 – CAL PDZ peptide-binding inhibitors, primary screen, biochemical, fluorescence polarization, Cer-tagged CAL PDZ, HTS; Golgi-associated PDZ and coiled-coil motif-containing protein (Homo sapiens), Q9HD26; purified CAL PDZ, TMR-peptide fluorescence polarization, 1 h; inhibition, % at 20 µM; actives 0.02% (n = 330,000);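 active means highest replicate inhibition of at least 40%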;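 further: plate controls were DMSO neutral control wells for no effect and unlabeled competitor peptide control wells for full effect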
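Material: tagged CAL PDZ domain; buffer or medium: 25 mM sodium phosphate pH 7.4, 150 mM NaCl, TCEP, IgG, Thesit; compound dosing: single point, 20 µM; schedule: 1 h incubation at room temperature before polarization reading; measured by: FP readout, S and P plane fluorescence; read-out basis: percent inhibition from loss of millipolarization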
SIRT5 block – SIRT5 desuccinylase inhibitors, primary screen, biochemical, fluorescence imaging, single point, set 5; NAD-dependent protein deacylase sirtuin-5, mitochondrial (Homo sapiens), Q9NXA8; Purified SirT5, succinyl-peptide AMC, trypsin-coupled fluorescence; inhibition, % at 15 µM; actives 1.1% (n = 330,000); in the data active means inhibition above about 15%; inconclusive means no clear call, values can overlap the other calls
CAL PDZ FP-2 – untagged CAL PDZ binding inhibitors, primary screen, biochemical, fluorescence polarization, HTS; Golgi-associated PDZ and coiled-coil motif-containing protein (Homo sapiens), Q9HD26; purified CAL PDZ, TMR-peptide fluorescence polarization, 1 h; inhibition, % at 24.9 µM; actives 0.92% (n = 300,000);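 active means mean inhibition of at least 30% with at least half of replicates also reaching 30%; inconclusive means no clear call, values can overlap the other calls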;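 further: 0% = DMSO neutral control and 100% = excess unlabeled competitor peptide PRC23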
DENV2 CPE – inhibitors of DENV2 cytopathic effect, primary screen, cell-based, plate reader, single concentration. actives 1.7% (n = 350,000). DENV2-infected cells, cytopathic effect rescue. CPE inhibition, % at 9.99 µM. AID 651640, 2012; in the data active means CPE inhibition above about 20%, passing the limit was not always enough; inconclusive means no clear call, values can overlap the other calls; tested in BHK-21 cells;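 further: 0% = median of neutral control wells and 100% = median of positive control wells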
Active calls of the source: *; ? = inconclusive; / = not tested or not shown; ! = repeats disagree. In the library only some 2.9% were active in any assay of this set; here they are far more common.

SMILES | ERAP1 inh | S100A4 inh HTS | CAL PDZ FP-1 | SIRT5 block | CAL PDZ FP-2 | DENV2 CPE
Cc1ccc(S(=O)(=O)N(C)C[C@H]2OCCCC[C@H](C)Oc3ccc(NS(=O)(=O)c4c(C)noc4C)cc3C(=O)N([C@H](C)CO)C[C@H]2C)cc1 | -3 | -14 | / | 4 | / | 15
N#C[C@H]1[C@@H](c2ccc(C#CC3CCCC3)cc2)[C@@H](CO)N1S(=O)(=O)c1ccccc1 | 2 | 2 | / | 0 | / | -5
O=C(Nc1ccncc1)c1ccc(N2CCCC2=O)cc1 | -4 | -2 | -3 | 0 | -3 | -5
CO[C@H]1CN(C)C(=O)c2ccc(NC(=O)CC(F)(F)F)cc2OC[C@H](C)N(C(=O)c2ccccc2F)C[C@H]1C | -1 | -33 | / | 2 | / | 8
C[C@@H]1CN([C@H](C)CO)C(=O)c2cccc(NC(=O)C3CC3)c2O[C@H]1CN(C)Cc1ccc2c(c1)OCO2 | 1 | 2 | / | 0 | / | -2
C[C@@H]1CN([C@H](C)CO)C(=O)c2cc(NC(=O)Nc3ccc(C(F)(F)F)cc3)ccc2O[C@@H]1CN(C)C(=O)Nc1ccc2c(c1)OCO2 | 0 | -1 | / | 15* | / | 18
COc1ccc(S(=O)(=O)Nc2ccc3c(c2)C(=O)N([C@H](C)CO)C[C@@H](C)[C@H](CN(C)C(=O)Cc2ccccc2)OCCCC[C@@H](C)O3)cc1 | -3 | -79 | / | 5 | / | 1
CCOc1ccc(NC(=O)CN(C)C(=O)Cn2cnc3c2c(=O)n(C)c(=O)n3C)cc1OCC | 30* | -1 | 0 | 1 | 0 | 10
OC1(c2ccc(Cl)cc2)CCN(Cc2c[nH]c3ccccc23)CC1 | -4 | 0 | -2 | 4 | -4 | 56*
C[C@@H]1CCCCO[C@@H](CN(C)Cc2ccccc2)[C@H](C)CN([C@@H](C)CO)C(=O)c2cc(N(C)C)ccc2O1 | -4 | 6 | / | 2 | / | -17
C[C@@H]1CN([C@H](C)CO)C(=O)c2c(c3ccccc3n2C)-c2ccccc2CO[C@@H]1CN(C)C(=O)c1cc(Cl)cc(Cl)c1 | 0 | 3 | / | 19* | / | 60*
CCn1nc(C)c(CNC(=O)c2ccc(OC3CCN(Cc4ccccn4)CC3)cc2)c1C | 0 | -1 | -1 | 0 | 50* | -20
O=C(N[C@@H]1c2ccccc2CC[C@@H]1OCc1ccccc1)c1ccc(C(F)(F)F)cc1 | 11 | -6 | 1 | -4 | -5 | 69*
C#CCOCCOCCOCCNc1nc(N2CCN(C(=O)[C@H](CCCN=C(N)N)n3cc(C(N)[C@H](C)CC)nn3)CC2)nc(N2CCN(C(=O)[C@H](CCCN=C(N)N)n3cc(C(N)[C@@H](C)CC)nn3)CC2)n1 (some centres undefined) | / | / | 0 | / | 1 | /
CCC(=O)N1CCCCN2[C@@H](CO)[C@H](c3ccc(-c4ccc(F)cc4)cc3)[C@@H]2C1 | 1 | 0 | / | -3 | / | 25*
C[C@H](CO)N1C[C@H](C)[C@@H](CN(C)Cc2ccc(C(=O)O)cc2)Oc2ccc(NC(=O)Nc3ccc(F)cc3)cc2CC1=O | 2 | 4 | / | 2 | / | -1
O=S1(=O)CCO[C@H]2Cc3ccccc3[C@H]2N1Cc1cccc(Cl)c1 | -8 | -5 | -1 | / | -2 | ?
COCCN(C(=O)COC(=O)c1cc2c(s1)CCC2)c1c(N)n(Cc2ccccc2)c(=O)[nH]c1=O | 1 | -9 | 0 | 15* | -2 | -5
CSCc1cc(C(=O)NC2CC2)c(N)s1 | -4 | 74* | / | -2 | / | -5
COc1ccc(S(=O)(=O)N(C)C[C@H]2Oc3ccc(NS(=O)(=O)c4ccc(F)cc4)cc3CC(=O)N([C@@H](C)CO)C[C@@H]2C)cc1 | 3 | -4 | / | 9 | / | 77*
Cc1noc(C)c1NC(=O)Nc1ccc2c(c1)CC(=O)N([C@H](C)CO)C[C@@H](C)[C@H](CN(C)Cc1ccc(Oc3ccccc3)cc1)O2 | / | / | / | / | / | 9
COc1ccc(NC(=O)N(C)C[C@H]2Oc3cc(C#CCC(C)C)ccc3S(=O)(=O)N([C@@H](C)CO)C[C@H]2C)cc1 | 1 | -3 | / | 26* | / | 2
Cc1ccc(S(=O)(=O)Nc2ccccc2C(=O)N2CCCC2)cc1 | 0 | -4 | -1 | -4 | / | ?
CC(C)(C)c1cc(N2CCOCC2)n2ncc(-c3ccccc3)c2n1 | 32* | -3 | -10 | -20 | -10 | -5
O=C(Nc1ccc2[nH]c(=O)[nH]c2c1)c1cc(F)c(F)cc1Cl | / | -2 | 0 | -2 | 55* | 20
